ChEMBL document CHEMBL1157589, “Antifungal 3,5-disubstituted furanones: From 5-acyloxymethyl to 5-alkylidene derivatives” (Bioorg Med Chem, 2010)
In brackets after ≈: the same amount, converted by molar mass.

What was measured:
Clavispora lusitaniae [1] = experiment: Antifungal activity against Candida lusitaniae 2446/I after 24 hrs by microdilution method; format: functional
Summary of the method: (§1)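 Yeasts held on Sabouraud dextrose agar. MIC by NCCLS M27-A broth microdilution in RPMI 1640 with L-glutamine, buffered with 0.165 M MOPS to pH 7.0. Compounds in DMSO (≤2% final), twofold dilutions 500–0.48. Final inoculum 5 × 10³ ± 0.2 cfu mL⁻¹. Incubated at 35 °C; absorbance at 540 nm read at 24 and 48 h. MIC is 80% growth inhibition versus control; run twice in duplicate.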

Candida albicans [2] = experiment: Antifungal activity against Candida albicans ATCC 90028 after 48 hrs by microdilution method; format: functional; conditions: ATCC 90028, 48 h; summary of the method: as §1
Pichia kudriavzevii [3] = experiment: Antifungal activity against Candida krusei E28 after 24 hrs by microdilution method; format: functional; conditions: E28, 24 h; summary of the method: as §1
Pichia kudriavzevii [4] = experiment: Antifungal activity against Candida krusei E28 after 48 hrs by microdilution method; format: functional; conditions: E28, 48 h; summary of the method: as §1
Candida albicans [5] = experiment: Antifungal activity against Candida albicans ATCC 44859 after 48 hrs by microdilution method; format: functional; conditions: ATCC 44859, 48 h; summary of the method: as §1
Lichtheimia corymbifera [6] = experiment: Antifungal activity against Absidia corymbifera 272 after 24 hrs by microdilution method; format: functional; conditions: Lichtheimia corymbifera, 272, 24 h
Summary of the method: (§2)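 Filamentous strains held on Sabouraud dextrose agar. NCCLS M27-A broth microdilution in RPMI 1640 with L-glutamine and 0.165 M MOPS, pH 7.0. DMSO diluent ≤2% final; twofold dilutions 500–0.48. Inoculum 5 × 10³ ± 0.2 cfu mL⁻¹ final.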

Nakaseomyces glabratus [7] = experiment: Antifungal activity against Candida glabrata 20/I after 48 hrs by microdilution method; format: functional; summary of the method: as §1
[8] = tested on: Trichophyton mentagrophytes; experiment: Antifungal activity against Trichophyton mentagrophytes 445 after 72 hrs by microdilution method; format: functional; conditions: Trichophyton mentagrophytes, 445, 72 h
Summary of the method: (§3)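 Dermatophyte held on Sabouraud dextrose agar. M27-A microdilution in MOPS-buffered (0.165 M, pH 7.0) RPMI 1640 with L-glutamine. DMSO ≤2% final; twofold dilutions 500–0.48. Inoculum 5 × 10³ ± 0.2 cfu mL⁻¹ final. Incubated at 35 °C; MIC read visually at 72 and 120 h as 80% inhibition of control growth; determined twice in duplicate.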

Candida tropicalis [9] = experiment: Antifungal activity against Candida tropicalis 156 after 24 hrs by microdilution method; format: functional; conditions: Candida tropicalis, 156, 24 h; summary of the method: as §1
Pichia kudriavzevii [10] = experiment: Antifungal activity against Candida krusei ATCC 6258 after 48 hrs by microdilution method; format: functional; conditions: ATCC 6258, 48 h; summary of the method: as §1
Aspergillus fumigatus [11] = experiment: Antifungal activity against Aspergillus fumigatus 231 after 48 hrs by microdilution method; format: functional; conditions: Aspergillus fumigatus, 231, 48 h; summary of the method: as §2
Trichosporon beigelii [12] = experiment: Antifungal activity against Trichosporon beigelii 1188 after 48 hrs by microdilution method; format: functional; conditions: Trichosporon beigelii, 1188, 48 h; summary of the method: as §1
Candida tropicalis [13] = experiment: Antifungal activity against Candida tropicalis 156 after 48 hrs by microdilution method; format: functional; conditions: Candida tropicalis, 156, 48 h; summary of the method: as §1
Nakaseomyces glabratus [14] = experiment: Antifungal activity against Candida glabrata 20/I after 24 hrs by microdilution method; format: functional; summary of the method: as §1
Lichtheimia corymbifera [15] = experiment: Antifungal activity against Absidia corymbifera 272 after 48 hrs by microdilution method; format: functional; conditions: Lichtheimia corymbifera, 272, 48 h; summary of the method: as §2
Trichosporon beigelii [16] = experiment: Antifungal activity against Trichosporon beigelii 1188 after 24 hrs by microdilution method; format: functional; conditions: Trichosporon beigelii, 1188, 24 h; summary of the method: as §1
Pichia kudriavzevii [17] = experiment: Antifungal activity against Candida krusei ATCC 6258 after 24 hrs by microdilution method; format: functional; conditions: ATCC 6258, 24 h; summary of the method: as §1
HeLa S3 [18] = experiment: Cytostatic activity against human HeLaS3 cells after 72 hrs by XTT assay; format: functional, cell-based
Candida parapsilosis [19] = experiment: Antifungal activity against Candida parapsilosis ATCC 22019 after 48 hrs by microdilution method; format: functional; conditions: Lodderomyces parapsilosis, ATCC 22019, 48 h; summary of the method: as §1
Candida albicans [20] = experiment: Antifungal activity against Candida albicans ATCC 90028 after 24 hrs by microdilution method; format: functional; conditions: ATCC 90028, 24 h; summary of the method: as §1
HL-60 = experiment: Cytostatic activity against human HL60 cells after 72 hrs by XTT assay; format: functional, cell-based
Summary of the method: (§4)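 Leukemia cells (L1210 ATCC CCL 219, CCRF-CEM ATCC CCL 119, HL-60 ATCC CCL 240) grown in 24-well plates in RPMI 1640 with fetal calf serum. Growth assessed 72 h after drug addition. Viability measured by XTT spectrophotometric assay; potency given as IC50.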

Clavispora lusitaniae [21] = experiment: Antifungal activity against Candida lusitaniae 2446/I after 48 hrs by microdilution method; format: functional; summary of the method: as §1
Candida parapsilosis [22] = experiment: Antifungal activity against Candida parapsilosis ATCC 22019 after 24 hrs by microdilution method; format: functional; conditions: Lodderomyces parapsilosis, ATCC 22019, 24 h; summary of the method: as §1
[23] = tested on: Trichophyton mentagrophytes; experiment: Antifungal activity against Trichophyton mentagrophytes 445 after 120 hrs by microdilution method; format: functional; conditions: Trichophyton mentagrophytes, 445, 120 h; summary of the method: as §3
Candida albicans [24] = experiment: Antifungal activity against Candida albicans ATCC 44859 after 24 hrs by microdilution method; format: functional; conditions: ATCC 44859, 24 h; summary of the method: as §1
CCRF-CEM = experiment: Cytostatic activity against human CCRF-CEM cells after 72 hrs by XTT assay; format: functional, cell-based; summary of the method: as §4
Aspergillus fumigatus [25] = experiment: Antifungal activity against Aspergillus fumigatus 231 after 24 hrs by microdilution method; format: functional; conditions: Aspergillus fumigatus, 231, 24 h; summary of the method: as §2
L1210 = experiment: Cytostatic activity against mouse L1210 cells after 72 hrs by XTT assay; format: functional, cell-based; conditions: l1210; summary of the method: as §4
HeLa S3 [26] = experiment: Cytostatic activity against human HeLaS3 cells after 48 hrs by XTT assay; conditions: hela s3

| Compound | MIC80 (Clavispora lusitaniae [1]) | MIC80 (Candida albicans [2]) | MIC80 (Pichia kudriavzevii [3]) | MIC80 (Pichia kudriavzevii [4]) | MIC80 (Candida albicans [5]) | MIC80 (Lichtheimia corymbifera [6]) | MIC80 (Nakaseomyces glabratus [7]) | MIC80 [8] | MIC80 (Candida tropicalis [9]) | MIC80 (Pichia kudriavzevii [10]) | MIC80 (Aspergillus fumigatus [11]) | MIC80 (Trichosporon beigelii [12]) | MIC80 (Candida tropicalis [13]) | MIC80 (Nakaseomyces glabratus [14]) | MIC80 (Lichtheimia corymbifera [15]) | MIC80 (Trichosporon beigelii [16]) | MIC80 (Pichia kudriavzevii [17]) | MIC80 (Candida parapsilosis [19]) | MIC80 (Candida albicans [20]) | MIC80 (Clavispora lusitaniae [21]) | other results |
| --- | --- | --- | --- | --- | --- | --- | --- | --- | --- | --- | --- | --- | --- | --- | --- | --- | --- | --- | --- | --- | --- |
| COCC1C=C(c2ccc(Br)cc2)C(=O)O1 (stereo not given) | 62.5 µM (≈ 17.7 µg/mL) | 31.2 µM (≈ 8.85 µg/mL) | 250 µM (≈ 70.8 µg/mL) | 500 µM (≈ 142 µg/mL) | 31.2 µM (≈ 8.85 µg/mL) | 125 µM (≈ 35.4 µg/mL) | 125 µM (≈ 35.4 µg/mL) | 31.2 µM (≈ 8.85 µg/mL) | 62.5 µM (≈ 17.7 µg/mL) | 250 µM (≈ 70.8 µg/mL) | 62.5 µM (≈ 17.7 µg/mL) | 125 µM (≈ 35.4 µg/mL) | 62.5 µM (≈ 17.7 µg/mL) | 125 µM (≈ 35.4 µg/mL) | 250 µM (≈ 70.8 µg/mL) | 62.5 µM (≈ 17.7 µg/mL) | 250 µM (≈ 70.8 µg/mL) | 250 µM (≈ 70.8 µg/mL) | 31.2 µM (≈ 8.85 µg/mL) | 125 µM (≈ 35.4 µg/mL) | IC50 (HeLa S3 [18]): Not Active; IC50 (HL-60; Homo sapiens, HL-60, 72 h, read-out: IC50): 16 µM; MIC80 (Candida parapsilosis [22]): 125 µM (≈ 35.4 µg/mL); MIC80 [23]: 31.2 µM (≈ 8.85 µg/mL); MIC80 (Candida albicans [24]): 15.6 µM (≈ 4.42 µg/mL); IC50 (CCRF-CEM; Homo sapiens, CCRF-CEM, 72 h, read-out: IC50): 2.21 µM; MIC80 (Aspergillus fumigatus [25]): 31.2 µM (≈ 8.85 µg/mL) |
| C/C=C1/C=C(c2ccc(Br)cc2)C(=O)O1 | > 500 µM | > 500 µM | > 500 µM | > 500 µM | > 500 µM | > 500 µM | > 500 µM | 31.2 µM (≈ 8.28 µg/mL) | > 500 µM | > 500 µM | > 500 µM | > 500 µM | > 500 µM | > 500 µM | > 500 µM | > 500 µM | > 500 µM | > 500 µM | > 500 µM | > 500 µM | IC50 (L1210): Not Active; IC50 (HeLa S3 [26]): Not Active; IC50 (HL-60; hl-60): Not Active; MIC80 (Candida parapsilosis [22]): > 500 µM; MIC80 [23]: 31.2 µM (≈ 8.28 µg/mL); MIC80 (Candida albicans [24]): 250 µM (≈ 66.3 µg/mL); IC50 (CCRF-CEM; ccrf-cem): Not Active; MIC80 (Aspergillus fumigatus [25]): > 500 µM |
